The results in this text go back to ChEMBL document CHEMBL1782004, “Pyrimidine nucleotides with 4-alkyloxyimino and terminal tetraphosphate δ-ester modifications as selective agonists of the P2Y(4) receptor” (J Med Chem, 2011).

Activity calls are given as the source filed them. No cut-off for these calls is given here.

Test [1] deals with T1, P2Y purinoceptor 2 (Homo sapiens, UniProt P41231). As to the kind of experiment: Agonist activity at human recombinant P2Y2 receptor expressed in human 1321N1 cells assessed as [3H]inositol phosphate production after 30 mins by scintillation proximity assay. It counts as functional, cell-based. In outline: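 Stable 1321N1 human astrocytoma lines expressing human P2Y2, P2Y4 or P2Y6 were seeded at 20,000 cells/well two days ahead. Cells were then challenged with agonist in HEPES pH 7.3/HBSS containing LiCl for 30 min at 37°C. The reaction was stopped with ice-cold 50 mM formic acid and [3H]inositol phosphates were read by SPA.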

In test [2] the target is T1, P2Y purinoceptor 2. As to the kind of experiment: Ratio of EC50 for human recombinant P2Y2 receptor expressed in human 1321N1 cells to EC50 for human recombinant P2Y4 receptor expressed in human 1321N1 cells. The test is classed as cell-based.
In test [3] the target is T2, P2Y purinoceptor 6 (Homo sapiens, UniProt Q15077). As to the kind of experiment: Agonist activity at human recombinant P2Y6 receptor expressed in human 1321N1 cells assessed as [3H]inositol phosphate production after 30 mins by scintillation proximity assay. The test is classed as functional, cell-based. A digest of the protocol:
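1321N1 astrocytoma cells stably expressing human P2Y6, seeded 2 days ahead and labelled 16 h with myo-[3H]inositol in serum-free inositol-free DMEM. Agonist added as five-fold concentrate in HEPES pH 7.3/HBSS with 50 mM LiCl, 30 min at 37°C. Stopped with ice-cold 50 mM formic acid. EC50 from four-parameter logistic fit; triplicates, three to six experiments; UDP reference curve.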

Test [4] deals with 1321-N1. Description: Ratio of EC50 for human recombinant P2Y6 receptor expressed in human 1321N1 cells to EC50 for human recombinant P2Y4 receptor expressed in human 1321N1 cells. It counts as cell-based.
For test [5], the target named is T3, P2Y purinoceptor 4 (Homo sapiens, UniProt P51582). As to the kind of experiment: Agonist activity at human recombinant P2Y4 receptor expressed in human 1321N1 cells assessed as [3H]inositol phosphate production after 30 mins by scintillation proximity assay. The test is classed as functional, cell-based. In outline:
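Stable 1321N1 human astrocytoma lines expressing human P2Y2, P2Y4 or P2Y6 were seeded at 20,000 cells/well two days ahead. They were labelled for 16 h with 1.0 μCi myo-[3H]inositol in serum-free, inositol-free DMEM. Cells were then challenged with agonist in HEPES pH 7.3/HBSS containing LiCl for 30 min at 37°C. The reaction was stopped with ice-cold 50 mM formic acid and [3H]inositol phosphates were read by SPA.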

The target in test [6] is T3, P2Y purinoceptor 4. As to the kind of experiment: Agonist activity at human recombinant P2Y4 receptor expressed in human 1321N1 cells assessed as [3H]inositol phosphate production at 10 uM after 30 mins by scintillation proximity assay. The test is classed as functional, cell-based.
Test [7] is described as follows: Ratio of EC50 for P2Y4 to EC50 for P2Y2.
A short description of test [8]: Ratio of EC50 for P2Y6 to EC50 for P2Y2.
Test [9] concerns the target T2, P2Y purinoceptor 6. As to the kind of experiment: Agonist activity at human recombinant P2Y6 receptor expressed in human 1321N1 cells assessed as [3H]inositol phosphate production at 10 uM after 30 mins by scintillation proximity assay. It counts as functional, cell-based.
Test [10] deals with T1, P2Y purinoceptor 2. Description: Agonist activity at human recombinant P2Y2 receptor expressed in human 1321N1 cells assessed as [3H]inositol phosphate production at 10 uM after 30 mins by scintillation proximity assay. The test is classed as functional, cell-based.
For test [11], the system named is Oocyte. Description: Ratio of EC50 for rat P2Y2 expressed in Xenopus oocytes to EC50 for rat P2Y4 expressed in Xenopus oocytes. It counts as cell-based.
Test [12] has as its target T1, P2Y purinoceptor 2. Description: Agonist activity at human P2Y2. The test is classed as functional.

T2 sequence (Q15077 whole entry): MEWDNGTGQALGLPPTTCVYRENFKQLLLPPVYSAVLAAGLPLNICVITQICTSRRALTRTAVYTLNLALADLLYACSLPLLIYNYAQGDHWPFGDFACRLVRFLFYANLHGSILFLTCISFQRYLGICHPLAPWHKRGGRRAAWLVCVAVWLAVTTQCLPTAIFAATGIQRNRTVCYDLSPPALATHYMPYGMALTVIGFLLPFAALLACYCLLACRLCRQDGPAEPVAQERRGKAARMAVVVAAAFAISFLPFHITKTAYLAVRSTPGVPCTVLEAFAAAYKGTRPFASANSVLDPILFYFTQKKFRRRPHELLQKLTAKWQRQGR
T3 sequence (P51582 whole entry): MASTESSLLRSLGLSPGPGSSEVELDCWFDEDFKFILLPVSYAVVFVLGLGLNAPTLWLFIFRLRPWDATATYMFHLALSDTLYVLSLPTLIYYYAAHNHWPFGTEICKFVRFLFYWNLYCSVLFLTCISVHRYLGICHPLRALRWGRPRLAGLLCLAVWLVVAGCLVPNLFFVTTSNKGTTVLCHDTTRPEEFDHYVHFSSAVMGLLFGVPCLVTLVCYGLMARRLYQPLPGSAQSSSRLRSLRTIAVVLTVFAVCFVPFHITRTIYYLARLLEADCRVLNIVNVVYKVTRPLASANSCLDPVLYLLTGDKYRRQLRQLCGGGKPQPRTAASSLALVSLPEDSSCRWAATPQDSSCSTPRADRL
T1 sequence (P41231 whole entry): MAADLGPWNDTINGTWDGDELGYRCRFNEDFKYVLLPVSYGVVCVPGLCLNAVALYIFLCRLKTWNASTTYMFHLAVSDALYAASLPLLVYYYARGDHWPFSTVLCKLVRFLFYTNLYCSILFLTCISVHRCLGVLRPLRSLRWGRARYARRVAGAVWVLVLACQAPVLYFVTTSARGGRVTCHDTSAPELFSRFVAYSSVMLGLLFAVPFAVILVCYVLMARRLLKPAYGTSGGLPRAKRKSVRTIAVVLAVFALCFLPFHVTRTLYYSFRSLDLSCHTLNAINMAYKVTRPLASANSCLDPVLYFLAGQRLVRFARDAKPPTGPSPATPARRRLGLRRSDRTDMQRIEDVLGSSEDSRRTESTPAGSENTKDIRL

In the case of `O=c1ccn([C@@H]2O[C@H](COP(=O)(O)OP(=O)(O)OP(=O)(O)OP(=O)(O)O[C@H]3O[C@H](CO)[C@@H](O)[C@H](F)[C@H]3O)[C@@H](O)[C@H]2O)c(=O)[nH]1`, the EC50 in test [1] amounted to 710 nM; in test [3], 950 nM; in [5] it was 62 nM. For the same compound, the Ratio EC50 came out at 11.5 in test [2] and 15.3 in [4].
As to `O=c1ccn([C@@H]2O[C@H](COP(=O)(O)OP(=O)(O)OP(=O)(O)OP(=O)(O)O[C@H]3OC[C@@H](O)[C@H](O)[C@H]3O)[C@@H](O)[C@H]2O)c(=O)[nH]1`, the values for the EC50 in test [1], in [3] and in [5] were 2770 nM, 4900 nM and 620 nM, respectively.
On to `O=c1ccn([C@@H]2O[C@H](COP(=O)(O)OP(=O)(O)OP(=O)(O)OP(=O)(O)Oc3cccc(Cl)c3)[C@@H](O)[C@H]2O)c(=O)[nH]1`, for which the EC50 in test [1] stood at 840 nM; in test [3] it was 3690 nM. Besides, the result in [6] was inactive.
As to `O=c1ccn([C@@H]2O[C@H](COP(=O)(O)OP(=O)(O)OP(=O)(O)OP(=O)(O)O[C@H]3O[C@H](CO)[C@@H](O)[C@H](O)[C@H]3O)[C@@H](O)[C@H]2O)c(=O)[nH]1`, the results for the Ratio EC50 in test [7] and in test [8] were 7 and 26, respectively.
Consider `O=C(O)[C@H]1O[C@H](OP(=O)(O)OP(=O)(O)OP(=O)(O)OP(=O)(O)OC[C@H]2O[C@@H](n3ccc(=O)[nH]c3=O)[C@H](O)[C@@H]2O)[C@H](O)[C@@H](O)[C@@H]1O`, for which the EC50 in [1] is 490 nM; in test [3], 1650 nM; in test [5] it was 227 nM.
Consider `O=c1nc(NOCCCc2ccccc2)ccn1[C@@H]1O[C@H](COP(=O)(O)OP(=O)(O)OP(=O)(O)O)[C@@H](O)[C@H]1O`, for which the EC50 came to 640 nM in test [1], 740 nM in test [3] and 23 nM in test [5].
Consider `O=c1ccn([C@@H]2O[C@H](COP(=O)(O)OP(=O)(O)OP(=O)(O)OP(=O)(O)Oc3ccccc3)[C@@H](O)[C@H]2O)c(=O)[nH]1`, for which, in test [1], the EC50 is 2760 nM. In addition, the outcome in test [6] and in [9] was inactive.
With `O=c1ccn([C@@H]2O[C@H](COP(=O)(O)OP(=O)(O)C(Cl)(Cl)P(=O)(O)OP(=O)(O)O[C@H]3O[C@H](CO)[C@@H](O)[C@H](O)[C@H]3O)[C@@H](O)[C@H]2O)c(=O)[nH]1`, the outcome in test [6] and in [9] was inactive. Further, the Activity in test [10] was under 50%.
With `O=P(O)(O)OP(=O)(O)OP(=O)(O)OC[C@H]1O[C@@H](n2cnc3c(O)ncnc32)[C@H](O)[C@@H]1O`, the Ratio EC50 in [11] came out at 13.
For the compound `O=c1ccn([C@@H]2O[C@H](COP(=O)(O)OP(=O)(O)OP(=O)(O)OP(=O)(O)O[C@H]3O[C@H](CO)[C@@H](F)[C@H](O)[C@H]3O)[C@@H](O)[C@H]2O)c(=O)[nH]1`, the results for the EC50 in [1], in test [3] and in test [5] were 620 nM, 1640 nM and 220 nM, respectively.
The corresponding values for `O=c1[nH]/c(=N\OCc2ccccc2)ccn1[C@@H]1O[C@H](COP(=O)(O)OP(=O)(O)OP(=O)(O)OP(=O)(O)O[C@H]2O[C@H](CO)[C@@H](O)[C@H](F)[C@H]2O)[C@@H](O)[C@H]1O` are 2640 nM, 7510 nM and 670 nM.
In the case of `CC(C)(C)O/N=c1/ccn([C@@H]2O[C@H](COP(=O)(O)OP(=O)(O)OP(=O)(O)O)[C@@H](O)[C@H]2O)c(=O)[nH]1`, the Activity in [9] was under 50%.
In the case of `CC(=O)N[C@H]1[C@@H](OP(=O)(O)OP(=O)(O)OP(=O)(O)OP(=O)(O)OC[C@H]2O[C@@H](n3ccc(=O)[nH]c3=O)[C@H](O)[C@@H]2O)O[C@H](CO)[C@@H](O)[C@@H]1O`, the EC50 in test [1] was 1890 nM; in test [3], 5460 nM; in test [5], 910 nM.
Turning to `O=c1ccn([C@@H]2O[C@H](COP(=O)(O)OP(=O)(O)OP(=O)(O)OP(=O)(O)O[C@H]3O[C@H](CO)[C@@H](O)[C@H](O)[C@H]3F)[C@@H](O)[C@H]2O)c(=O)[nH]1`, the Activity in test [6], in test [9] and in test [10] was under 50% in each case.
For the compound `CC(C)(C)ONc1ccn([C@@H]2O[C@H](COP(=O)(O)OP(=O)(O)OP(=O)(O)O)[C@@H](O)[C@H]2O)c(=O)n1`, the figures for the EC50 in test [1] and in [5] were 1500 nM and 2110 nM, respectively.
In the case of `O=c1[nH]/c(=N\OCCCc2ccccc2)ccn1[C@@H]1O[C@H](COP(=O)(O)OP(=O)(O)OP(=O)(O)O)[C@@H](O)[C@H]1O`, the Ratio EC50 in test [2] was found to be 28; in test [4], 32.
In the case of `O=c1ccn([C@@H]2O[C@H](COP(=O)(O)OP(=O)(O)OP(=O)(O)OP(=O)(O)O)[C@@H](O)[C@H]2O)c(=O)[nH]1`, the values for the EC50 in test [1] and in test [5] were 3900 nM and 7300 nM, respectively.
With `O=c1ccn([C@@H]2O[C@H](COP(=O)(O)OP(=O)(O)OP(=O)(O)OP(=O)(O)Oc3ccc([N+](=O)[O-])cc3)[C@@H](O)[C@H]2O)c(=O)[nH]1`, the EC50 in test [1] was 4850 nM. The Activity in test [6] and in [9] was under 50% each time.
On to `O=c1ccn([C@@H]2O[C@H](COP(=O)(O)OP(=O)(O)OP(=O)(O)OP(=O)(O)O[C@H]3O[C@H](CO)[C@@H](O)[C@H](O)[C@@H]3O)[C@@H](O)[C@H]2O)c(=O)[nH]1`, for which the EC50 in test [1] came to 3720 nM; in test [3] it was 12100 nM; in test [5], 4480 nM.
With `O=c1ccn([C@@H]2O[C@H](COP(=O)(O)OP(=O)(O)OP(=O)(O)OP(=O)(O)Oc3cccc([N+](=O)[O-])c3)[C@@H](O)[C@H]2O)c(=O)[nH]1`, the EC50 is 3330 nM in test [1] and 2540 nM in test [5]. Also, the Activity in test [9] is under 50%.
Turning to `O=c1[nH]/c(=N\OCCc2ccccc2)ccn1[C@@H]1O[C@H](COP(=O)(O)OP(=O)(O)OP(=O)(O)O)[C@@H](O)[C@H]1O`, the Ratio EC50 in test [2] was found to be 16; in test [4], 17.
For `O=c1ccn([C@@H]2O[C@H](COP(=O)(O)OP(=O)(O)C(Cl)(Cl)P(=O)(O)O)[C@@H](O)[C@H]2O)c(=S)[nH]1`, the outcome in test [6] and in [9] was inactive.
In the case of `COc1ccc(OP(=O)(O)OP(=O)(O)OP(=O)(O)OP(=O)(O)OC[C@H]2O[C@@H](n3ccc(=O)[nH]c3=O)[C@H](O)[C@@H]2O)cc1`, the Activity in [6], in [9] and in [10] was under 50% throughout.
For `O=c1ccn([C@@H]2O[C@H](COP(=O)(O)OP(=O)(O)OP(=O)(O)O)[C@@H](O)[C@H]2O)c(=O)[nH]1` [URIDINE TRIPHOSPHATE], the EC50 was 55 nM in test [1] and 80 nM in test [5].
As for `COc1cccc(OP(=O)(O)OP(=O)(O)OP(=O)(O)OP(=O)(O)OC[C@H]2O[C@@H](n3ccc(=O)[nH]c3=O)[C@H](O)[C@@H]2O)c1`, the outcome in test [6] was inactive. The Activity in [9] and in test [10] was under 50% in each case.
With `O=c1ccn([C@@H]2O[C@H](COP(=O)(O)OP(=O)(O)C(Cl)(Cl)P(=O)(O)O)[C@@H](O)[C@H]2O)c(=O)[nH]1`, the EC50 in test [1] amounted to 9600 nM. The outcome in test [6] was inactive. Further, in test [9], the Activity is under 50%.
As for `O=c1ccn([C@@H]2O[C@H](COP(=O)(O)OP(=O)(O)OP(=O)(O)OP(=O)(O)Oc3ccc(Cl)cc3)[C@@H](O)[C@H]2O)c(=O)[nH]1`, the EC50 in test [1] amounted to 6600 nM.
Consider `[N-]=[N+]=N[C@@H]1[C@H](O)[C@@H](COP(=O)(O)OP(=O)(O)OP(=O)(O)O)O[C@H]1n1ccc(=O)[nH]c1=O`, for which the EC50 in test [12] is 5000 nM.
In the case of `CONc1ccn([C@@H]2O[C@H](COP(=O)(O)OP(=O)(O)OP(=O)(O)OP(=O)(O)O[C@H]3O[C@H](CO)[C@@H](O)[C@H](F)[C@H]3O)[C@@H](O)[C@H]2O)c(=O)n1`, the EC50 in test [1] came out at 500 nM; in test [3], 1440 nM; in test [5], 310 nM.
Turning to `O=c1ccn([C@@H]2O[C@H](COP(=O)(O)OP(=O)(O)OP(=O)(O)OP(=O)(O)O[C@H]3O[C@H](CO)[C@H](O)[C@H](O)[C@H]3O)[C@@H](O)[C@H]2O)c(=O)[nH]1`, the EC50 in [1] came to 940 nM.
Take `O=c1ccn([C@@H]2O[C@H](COP(=O)(O)OP(=O)(O)OP(=O)(O)OP(=O)(O)O[C@H]3O[C@H](CO)[C@@H](O)[C@@H](O)[C@H]3O)[C@@H](O)[C@H]2O)c(=O)[nH]1`: the EC50 in test [1] is 770 nM; in test [3], 1170 nM; in test [5], 183 nM.
